Measurements of several laboratories.
Compare with care: the assays were run in different laboratories.
SLC6A4: Sodium-dependent serotonin transporter (SLC6A4, Homo sapiens, UniProt P31645)
rep main protease: Replicase polyprotein 1ab, main protease (rep, Porcine epidemic diarrhea virus, UniProt P0C6Y4)
rep papain-like protease: Replicase polyprotein 1ab, papain-like protease (rep, Porcine epidemic diarrhea virus, UniProt P0C6Y4)

SMILES	target	test	conditions	inhibition [%]
C#Cc1cc(-c2cc(Nc3nc(N[C@@H](C)c4ccc(F)cn4)ncc3Cl)n[nH]2)ccc1C=O	Rhodopsin kinase GRK7 (GRK7, Homo sapiens, UniProt Q8WTQ7)	enzyme activity, inhibitor	0.2 µM	63
Cc1cc(O)c(-c2ccc([C@@H](C)CN(C)C)cc2)c2c1[nH]c(=O)c1sccc12	Mitogen-activated protein kinase kinase kinase 6 (MAP3K6, Homo sapiens, UniProt O95382)	enzyme activity, inhibitor	0.1 µM	15.6
N#C[C@@]12C[C@@H]1[C@@H](n1cnc3c(Nc4ccccc4)nc(C#Cc4ccc(Cl)s4)nc31)[C@H](O)[C@@H]2O	SLC6A4	ligand displacement, radioligand	10 µM	12
NC/C(=C\F)COc1cccc(Cn2c(=S)[nH]c(=O)c3[nH]cnc32)c1	SLC6A4	ligand displacement, radioligand	10 µM	< 50
CC(C)C(C(=O)NCc1cc(O)c(O)c(Br)c1)c1ccc(Cl)cc1 (stereo not drawn)	rep main protease	enzyme activity, inhibitor, FRET	10 µM	41.9
CCOC(=O)[C@@]12C[C@@H]1[C@@H](n1ccc3c(NCCCCCCCc4ccccc4)nc(C#Cc4ccccc4)nc31)[C@H](O)[C@@H]2O	SLC6A4	ligand displacement, radioligand	10 µM	32
Cc1cc(F)cc2c(CCC(=O)N[C@@H]3C(=O)NC[C@H]3O)c(-c3ccc(F)cc3)[nH]c12	SLC6A4	cell-free assay	10 µM	8
CCOC(=O)[C@@]12C[C@@H]1[C@@H](n1cnc3c(NCc4cccc(Cl)c4)nc(I)nc31)[C@H](O)[C@@H]2O	SLC6A4	ligand displacement, radioligand	10 µM	-5
O=C(NCc1cc(O)c(O)c(Br)c1)c1cccc(CCl)c1	rep papain-like protease	enzyme activity, inhibitor, FRET	10 µM	103
CCOC(=O)[C@@]12C[C@@H]1[C@@H](n1cnc3c(NCCCCCc4ccccc4)nc(C#Cc4ccc(Cl)s4)nc31)[C@H](O)[C@@H]2O	SLC6A4	ligand displacement, radioligand	10 µM, cell membranes	1
O=C(NCc1cc(O)c(O)c(Br)c1)c1cccc(Br)c1	rep main protease	enzyme activity, inhibitor, FRET	10 µM	98.4
CCN1/C(=C/C(C)=O)Sc2ccc(F)cc21	Type-2 angiotensin II receptor (AGTR2, Homo sapiens, UniProt P50052)	ligand displacement, radioligand	10 µM	4.51
COc1ccc(CNC(=O)c2ccc(Br)cc2)cc1OC	rep papain-like protease	enzyme activity, inhibitor, FRET	10 µM	66.1
N#C[C@@]12C[C@@H]1[C@@H](n1cnc3c(Nc4ccccc4)nc(I)nc31)[C@H](O)[C@@H]2O	SLC6A4	ligand displacement, radioligand	10 µM	3
CSc1ccccc1C(=O)NCc1cc(O)c(O)c(Br)c1	rep main protease	enzyme activity, inhibitor, FRET	10 µM	13.9
CCOC(=O)[C@@]12C[C@@H]1[C@@H](n1cnc3c(NCCCCc4ccccc4)nc(C#Cc4ccc(Cl)s4)nc31)[C@H](O)[C@@H]2O	SLC6A4	ligand displacement, radioligand	10 µM	16
O=C(NCc1cc(O)c(O)c(Br)c1)c1ccccc1	rep main protease	enzyme activity, inhibitor, FRET	10 µM	74.8
O=C1C=C(Nc2ccc(OCc3cn(Cc4ccccc4)nn3)cc2)C(=O)c2ccccc21	BDNF/NT-3 growth factors receptor (NTRK2, Homo sapiens, UniProt Q16620)	enzyme activity, inhibitor, radiometric	10 µM	0
